This is an account of results in ChEMBL document CHEMBL1142898, “Synthesis and biological evaluation of benzoic acid derivatives as potent, orally active VLA-4 antagonists” (Bioorg Med Chem, 2007).

The term AUC denotes concentration integrated over time. High values mean high exposure, low ones low exposure. A word on the Cmax: it is the highest concentration seen after dosing. The MRT is the average time that molecules of a dose stay in the body. One may read the bioavailability as the share of a dose that reaches the circulation, judged against a reference dose that is usually intravenous. The term clearance denotes a measure of how efficiently the substance is removed, as volume per time. A high value points to efficient removal. For orientation: Vd means the apparent volume that relates the amount in the body to the concentration in plasma or blood. The low end stands for confinement near the circulation, the high end for extensive tissue distribution. Usually logD stands for lipophilicity at a set pH, counting ionised and neutral species.

For series [1], the system named is Mus musculus. Briefly: AUC in BALB/c mouse at 20 mg/kg, po normalized to 10 mg/kg. The series is classed as ADME, organism-based, Plasma. The following applies: in vivo.
Series [2] has as its system Mus musculus. Briefly: Cmax in BALB/c mouse at 20 mg/kg, po normalized to 10 mg/kg after 15 mins. The series is classed as ADME, organism-based. The arrangement: dose 20 mg/kg, route oral. The following applies: in vivo.
Series [3] is described as follows: AUC in Sprague-Dawley rat 10 mg/kg, po. The series is classed as ADME, organism-based. The arrangement: dose 10 mg/kg, route oral. The following applies: plasma. An outline of the steps: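 Male Sprague–Dawley rats, 6 weeks old, fasted 18 h, 3–4 per group. Oral dose 10 mg/5 ml/kg in 0.5% methylcellulose. Blood (0.4 ml) drawn at 0.25, 0.5, 1, 2 and 6 h. Plasma held at −20 °C, drug measured by LC/MS/MS, and PK parameters derived by non-compartmental analysis.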

For series [4], the species on record is Mus musculus. The following applies: in vivo, 5 mg/kg.
The species named for series [5] is Mus musculus. The following applies: in vivo, 10 mg/kg.
A short description of series [6]: in vivo. The following applies: BALB/c, mouse, serum, 10 mg/kg.
The nature of series [7]: in vivo. The following applies: BALB/c, mouse, 5 mg/kg.
A short description of series [8]: in vivo. The following applies: BALB/c, mouse, plasma, iv, 10 mg/kg.
Series [9] can be described thus: in vivo. The following applies: Sprague-Dawley, rat, 10 mg/kg.
Series [10] can be described thus: in vivo. The following applies: Sprague-Dawley, rat, blood, 10 mg/kg.
The nature of series [11]: in vivo. The following applies: Sprague-Dawley, rat, plasma, iv, 10 mg/kg.
A short description of series [12]: in vivo. The following applies: Sprague-Dawley, rat, plasma, 10 mg/kg.
Series [13] in a line: in vivo. The following applies: Sprague-Dawley, rat, 10 mg/kg. This is another data set of the same source.
The next series is described as follows: physchem. The following applies: octanol/water.
The subject of series [14] is Rattus norvegicus. Briefly: Cmax in Sprague-Dawley rat at 10 mg/kg, iv. The following applies: in vivo.
Series [15] is described as follows: in vivo. The following applies: BALB/c, mouse, serum, 50 mg/kg.
Series [16] can be described thus: AUC in BALB/c mouse at 10 mg/kg, po. Details: dose 10 mg/kg, route oral. The following applies: plasma. The series is classed as ADME, organism-based.
Series [17] concerns Mus musculus. Briefly: Cmax in BALB/c mouse at 10 mg/kg, po after 15 mins. The series is classed as ADME, organism-based. Details: dose 10 mg/kg, route oral. The following applies: in vivo. An outline of the steps: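 Female BALB/c mice, 8 weeks old, 4 per group. Dosed orally at 10 mg/1 ml/kg in 0.5% CMC. Drug level estimated by adding serum (0.01–10% final) to a Eu-VCAM-1/Fc binding assay on CHO-K1 cells expressing human VLA-4.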

Series [18] is described as follows: AUC in Beagle dog at 1 mg/kg, po. The series is classed as ADME, organism-based, Canis lupus familiaris. Details: dose 1 mg/kg, route oral. The following applies: plasma.
Series [19] is filed under the species Rattus norvegicus. The following applies: in vivo, 10 mg/kg.
The species named for series [20] is Canis familiaris. The following applies: dog, in vivo, po, 1 mg/kg.
For series [21], the species on record is Canis familiaris. The following applies: dog, in vivo, po, 1 mg/kg. This is another data set of the same source.
Series [22] can be described thus: in vivo. The following applies: BALB/c, mouse, 5 mg/kg. This is another data set of the same source.
A short description of series [23]: in vivo. The following applies: BALB/c, mouse, plasma, 10 mg/kg.
Series [24] can be described thus: in vivo. The following applies: BALB/c, mouse, 10 mg/kg.
Series [25] is described as follows: in vivo. The following applies: beagle, dog, po, 2 mg/kg.
A short description of series [26]: in vivo. The following applies: beagle, dog, 1 mg/kg.
Series [27] in a line: in vivo. The following applies: beagle, dog, plasma, iv, 1 mg/kg.

In the case of `Cc1cc(CC(=O)N2C[C@@H](F)C[C@H]2COc2ccc(C(=O)O)cc2)ccc1NC(=O)Nc1ccccc1Br`, the AUC with Mus musculus [1] worked out at 1095 ng·h/mL; in series [3], 5230 ng·h/mL; in “in vivo [8]”, 5260 ng·h/mL; in “in vivo [11]”, 15600 ng·h/mL. Besides, the Cmax in the series with Mus musculus [2] worked out at 391 ng/mL; in the series on Rattus norvegicus [14], 6700 ng/mL. Also, the values for the MRT in the series filed under Mus musculus [4] and in “in vivo [10]” were 2.3 h and 2 h, respectively. This compound also had a Vdss in the series filed under Mus musculus [5] of 0.67 L/kg. In the series “in vivo [6]”, this compound returned a concentration at […] of 693 ng/mL. In addition, the results for the bioavailability in the series “in vivo [7]” and in the series “in vivo [9]” were 21% and 34%, respectively. This compound had a clearance in the series “in vivo [12]” of 11.3 mL/min/kg. The compound also showed a Vd in “in vivo [13]” of 0.29 L/kg. This compound also gave a logD in the series “physchem” of 1.64.
`O=C(Nc1ccccc1Cl)Nc1ccc(CC(=O)N2C[C@@H](F)C[C@H]2COc2ccc(C(=O)O)cc2)cc1Br` registered a concentration at […] in the series “in vivo [6]” of 1880 ng/mL. This compound registered a logD in the series “physchem” of 2.17.
In the same order, the values of `O=C(Nc1ccc(CC(=O)N2C[C@@H](F)C[C@H]2COc2ccc(C(=O)O)cc2)cc1Cl)Nc1ccccc1Br` are 2160 ng/mL and 2.34.
Turning to `Cc1cc(CC(=O)N2C[C@@H](F)C[C@H]2COc2ccc(C(=O)O)cc2)ccc1NC(=O)Nc1ccccc1Cl`, in the series “in vivo [6]”, the concentration at […] came to 472 ng/mL. This compound registered a logD in “physchem” of 1.69.
`COc1cc(CC(=O)N2C[C@@H](F)C[C@H]2COc2ccc(C(=O)O)cc2)ccc1NC(=O)Nc1ccccc1Cl`: the concentration at 0.5 h in the series “in vivo [15]” is 142 ng/mL. The compound also showed a logD in “physchem” of 1.87.
On to `Cc1ccccc1NC(=O)Nc1ccc(CC(=O)N2C[C@@H](F)C[C@H]2COc2ccc(C(=O)O)cc2)cc1Cl`, for which the AUC was determined as 2540 ng·h/mL in [16]; 11500 ng·h/mL in series [3]; 3120 ng·h/mL in [18]; 8900 ng·h/mL in the series “in vivo [8]”; 31900 ng·h/mL in the series “in vivo [11]”; 5680 ng·h/mL in the series “in vivo [27]”. Further, the Cmax in the series on Mus musculus [17] was determined as 2250 ng/mL; in the series filed under Canis familiaris [20], 2370 ng/mL; with Rattus norvegicus [14] it was 13000 ng/mL. Besides, the clearance in the series listed under Rattus norvegicus [19] was 5.2 mL/min/kg; in the series “in vivo [23]” it was 18.5 mL/min/kg. In the series filed under Canis familiaris [21], the Vdss was determined as 0.14 L/kg. In “in vivo [6]”, this compound had a concentration at […] of 3660 ng/mL. In addition, the bioavailability worked out at 28% in the series “in vivo [7]”, 36% in “in vivo [9]” and 55% in “in vivo [25]”. Also, the mean residence time (MRT) in the series “in vivo [22]” came out at 1.2 h; in “in vivo [10]”, 1.7 h; in the series “in vivo [26]”, 1.6 h. Moreover, the figures for the volume of distribution (Vd) in the series “in vivo [24]” and in the series “in vivo [13]” were 0.33 L/kg and 0.24 L/kg, respectively. For the same compound, in “physchem”, the log distribution coefficient (logD) stood at 1.61.
In the series “in vivo [6]”, `Cc1ccccc1NC(=O)Nc1ccc(CC(=O)N2C[C@@H](F)C[C@H]2COc2ccc(C(=O)O)cc2)cc1C` came in with a concentration at […] of 368 ng/mL. For the same compound, the logD in the series “physchem” came to 1.09.
